Columns and labels:
PA1 cells [1] = experiment: Cell cycle analysis; assay type: cell-based; settings: 48 h
Summary of the method: (§1)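 Cells seeded at 1 × 10^5/well, then treated next day with 10, 50 or 75 nM for 48 h. PI (4 µg/ml) added for 5 min at RT. 10,000 events acquired by flow cytometry.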

A2780 cells [2] = experiment: Cell cycle analysis; assay type: cell-based; settings: 48 h
Summary of the method: as §1

PA1 cells [3] = experiment: JC-1 mitochondrial membrane potential assay; assay type: cell-based; settings: 10, 50, 75 nM; 48 h
Summary of the method: (§2)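 After 48 h test-compound treatment, cells were harvested and resuspended in staining buffer containing JC-1, 20 min in the dark at 37 °C, 5% CO2. Then resuspended in fresh buffer; 10,000 events acquired by flow cytometry. Valinomycin as positive control.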

A2780 cells [4] = experiment: JC-1 mitochondrial membrane potential assay; assay type: cell-based; settings: 10, 50, 75 nM; 48 h
Summary of the method: as §2

PA1 cells [5] = experiment: Immunoblotting of apoptosis-related proteins and MMP1; assay type: cell-based
Summary of the method: (§3)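 Treated and control cells lysed in RIPA buffer with protease inhibitors; protein measured by Bradford. 40 µg resolved by SDS-PAGE and transferred to PVDF. Bands probed with antibodies, detected by enhanced chemiluminescence and quantified by densitometry.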

A2780 cells [6] = experiment: Immunoblotting of apoptosis-related proteins; assay type: cell-based
Summary of the method: as §3

PA1 cells [7] = experiment: Intracellular ROS, H2DCFDA flow cytometry; assay type: cell-based
Summary of the method: (§4)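 Intracellular ROS: 1 × 10^5 cells per 35 mm dish exposed to test compound for 10, 20 and 30 min. Harvested, washed in PBS, stained with H2DCFDA for 30 min and analysed by flow cytometry. H2O2-treated cells as positive control. ROS taken as the histogram shift in median fluorescence intensity versus vehicle control.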

A2780 cells [8] = experiment: Intracellular ROS, H2DCFDA flow cytometry; assay type: cell-based; settings: 75 nM
Summary of the method: as §4

PA1 cells [9] = experiment: Spectrometric ROS measurement; assay type: cell-based
Summary of the method: (§5)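 Plate-reader ROS: 20,000 cells/well plated; after 24 h washed in PBS. Incubated 1 h in PBS with 10 µM H2DCFDA plus various test-compound concentrations, with or without 20 mM NAC. Fluorescence read at ex 485/em 535. 200 µM H2O2 as positive control.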

A2780 cells [10] = experiment: Spectrometric ROS measurement; assay type: cell-based
Summary of the method: as §5

PA1 cells [11] = experiment: Real time PCR of mitochondrial OXPHOS genes; assay type: cell-based; settings: 48 h
Summary of the method: (§6)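 Total RNA extracted from cells treated with various test-compound concentrations. 2 µg RNA reverse-transcribed to cDNA. qPCR run in triplicate with primers for ND2, CYTB and ATPase 6.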

A2780 cells [12] = experiment: Real time PCR of mitochondrial OXPHOS genes; assay type: cell-based; settings: 48 h
Summary of the method: as §6

PA1 cells [13] = experiment: Transwell migration assay; assay type: cell-based; settings: 40 nM, 48 h treatment, 5 h migration
Summary of the method: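 PA1 cells pretreated with various test-compound concentrations for 48 h, then 1 × 10^5 seeded into 8 µm-pore inserts in serum-free medium, complete medium below, 5 h. Inserts washed in PBS and fixed in 70% ethanol; non-migrated inner cells removed with cotton. Cells stained with 0.2% crystal violet, imaged and quantified by image analysis.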

[14] = test system: human breast cancer cell lines (MDA-MB-231, MDA-MB-468, MCF7); experiment: MTT assay of human breast cancer cell lines; assay type: cell-based; settings: 48 h, read-out: IC50 (cytotoxicity)
MCF7 = experiment: MTT assay of human breast cancer cell lines; assay type: cell-based; settings: 48 hours
[15] = test system: Ehrlich ascites carcinoma (EAC) solid tumor; experiment: Antitumor activity in EAC solid tumor mice; assay type: in vivo, Swiss albino mice
Summary of the method: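 EAC cells maintained by intraperitoneal passage in mice every 7 days. Day-7 ascites cells were diluted in PBS, and 1 × 10^6 cells were injected subcutaneously into the thigh. On day 7, caliper-measured tumours were allocated to groups of equal mean size, 5 animals/group, repeated three times (n = 15). Groups: untreated control or test compound 10 mg/kg b.wt i.p. every alternate day. Tumour size and body weight were recorded every alternate day; V = (ab2)/2.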

[16] = test system: Ehrlich ascites carcinoma (EAC) solid tumor; experiment: Chemopreventive effect in EAC solid tumor mice; assay type: in vivo, Swiss albino mice
Summary of the method: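 Subcutaneous EAC thigh tumour model (1 × 10^6 cells). The treated group got 15 alternate-day doses of test compound (10 mg/kg b.wt) before tumour injection, none at inoculation, then 15 further doses after tumour injection. Compared with untreated controls, n = 5/group. Tumour volume was measured from day 7 after tumour injection, with body weight and physiological parameters. Two independent experiments.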

EAC tumor tissue = experiment: Histology; assay type: in vivo, Swiss albino mice; settings: ST03 post-treatment
Summary of the method: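 Tumour and organs (kidney, liver, spleen) collected at study end and fixed; paraffin sections (10 µm) H&E-stained. PCNA IHC on 5 µm tumour sections: 3% H2O2 in PBS, antigen retrieval by boiling in 10 mM sodium citrate pH 6. Blocked with 5% goat serum/1% BSA for 30 min. Mouse anti-PCNA 1:100 (1 h RT or overnight 4 °C), biotinylated anti-mouse IgG 1:200, streptavidin-HRP 1:1000, DAB-H2O2.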

[17] = Toxicity in experimental animals; assay type: in vivo, Swiss albino mice
[18] = Bioavailability study, plasma concentration by HPLC-UV; assay type: in vivo, Swiss albino mice
Summary of the method: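 Swiss albino mice, n = 2/group, single oral or i.p. dose: test compound 10 mg/kg b.wt, curcumin 20 mg/kg b.wt. Blood sampled at 5, 10, 15 min and 1, 3, 6, 12, 24 h. Plasma protein-precipitated with an equal volume of acetonitrile. HPLC-UV at 1 mL/min, room temperature, detection 312 nm (test compound) or 369 nm (curcumin). Calibration curve in mouse plasma, 1–100 µM. Mean per time point.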

Solubility in 0.6 N HCl = assay type: physicochemical
PA-1 cells = experiment: Cytotoxicity on ovarian cancer cells compared to curcumin; assay type: cell-based
A2780 = experiment: as above; assay type: cell-based
[19] = test system: various cancer cell lines; settings: cited from earlier work
PA1 cells [20] = experiment: Cell viability assay with ST03 and NAC; assay type: cell-based; settings: 20 mM NAC, 20 nM ST03, 24 h
A2780 cells [21] = experiment: Cell viability assay with ST03 and NAC; assay type: cell-based; settings: 20 mM NAC, 20 nM ST03, 24 h
tumor = settings: cited from earlier work
xenograft models = settings: twice-daily, nude mice; cited from earlier work
[22] = Swiss albino, mouse, plasma, ip, 10 mg/kg
[23] = Swiss albino, mouse, plasma, po, 10 mg/kg
[24] = Swiss albino, mouse, plasma, ip, 20 mg/kg
[25] = Swiss albino, mouse, plasma, po, 20 mg/kg

O=C1/C(=C/c2ccccc2Cl)CN(C(=O)C(=O)N2C/C(=C\c3ccccc3Cl)C(=O)/C(=C/c3ccccc3Cl)C2)C/C1=C\c1ccccc1Cl [ST03, 1,2-bis[(3E,5E)-3,5-bis[(2-chlorophenyl)methylene]-4-oxo-1-piperidyl]ethane-1,2-dione]
cells accumulated at the sub G0/G1 stage (PA1 cells [1]; 50 nM): ~70% | cell cycle arrest (PA1 cells [1]; 10, 50, 75 nM): no notable cell cycle arrest | cells accumulated at the sub G0/G1 stage (A2780 cells [2]; 50 nM): ~60% | cell cycle arrest (A2780 cells [2]; 10, 50, 75 nM): no notable cell cycle arrest | JC1 green population (mitochondrial damage) (PA1 cells [3]): increase in the green population | JC1 green population (mitochondrial damage) (A2780 cells [4]): increase in the green population | p53 expression (PA1 cells [5]): upregulation | Bax expression (PA1 cells [5]; 40 nM): increase | Bcl2 expression (PA1 cells [5]; 40 nM): significant decrease | MMP1 expression (PA1 cells [5]; 40 nM): significant decrease | Cytochrome C (PA1 cells [5]; increasing concentrations): increase | p53 expression (A2780 cells [6]): upregulation | Bax expression (A2780 cells [6]; 40 nM): increase | Bcl2 expression (A2780 cells [6]; 40 nM): significant decrease | Cytochrome C (A2780 cells [6]; increasing concentrations): increase | time at which ROS production was induced (PA1 cells [7]; 40 nM): 10 min | time at which ROS production was induced (PA1 cells [7]; 50 nM): ≤ 10 min | time at which the histogram shifted (ROS production) (A2780 cells [8]): 30 min | time to peak ROS levels (PA1 cells [9]; 20 mM ST03 as printed, 20 nM): 1 h | time to peak ROS levels (A2780 cells [10]; 20 mM ST03 as printed, 20 nM): 1 h | transcription of mitochondrially encoded OXPHOS genes (ND2, CYB, Atpase6) (PA1 cells [11]): decrease in the transcription | transcription of mitochondrially encoded OXPHOS genes (ND2, CYB, Atpase6) (A2780 cells [12]): decrease in the transcription | reduction in migration (PA1 cells [13]): 60% | IC50 [14]: 166 to 301 nM | IC50 rank among breast cancer cell lines (MCF7): least IC50 | spleen size vs untreated animals ([15]; 10 mg/kg b.wt i.p.): reduction in spleen size | tumor growth vs untreated control ([15]; 10 mg/kg b.wt i.p. every alternate day from day 7, 25 days): significant reduction in tumor growth | dosage sufficient to inhibit tumor growth without adverse systemic toxicity ([15]; 15 doses, tumor allograft): 10 mg/kg | pre and post-treatment compared with post-treatment alone ([16]; 10 mg/kg b.wt): better results than post-treatment alone | tumor growth vs controls ([16]; pre-treatment with 15 alternate doses of 10 mg/kg b.wt, then post-treatment): significant reduction in tumor growth | proliferating cells (PCNA staining) in tumor (EAC tumor tissue): reduction in proliferating cells | tumor cells in H&E stained tumor vs control tissue (EAC tumor tissue): significant reduction of tumor cells | Bcl2 in tumor extract (EAC tumor tissue; western blot): up-regulation | histopathology of kidney, liver and spleen (H&E) ([17]; ST03 post-treatment): no pathological changes | RBC count ([17]; end of study): No significant change | WBC count vs control group ([17]; end of study): increase in the number of WBCs | body weight ([17]; pre- and post-treatment animals, 10 mg/kg b.wt): no notable weight reduction | ALT level ([17]; serum, end of study): No significant change | AST level ([17]; serum, end of study): No significant change | urea level ([17]; serum, end of study): No significant change | Cmax [18, 22]: 98.4 µM | Tmax [18, 22]: 8 h | Cmax [18, 23]: 55.2 µM | Tmax [18, 23]: 2 h | half-life [18, 23]: 3 h | presence in plasma until ([18]; intraperitoneal): > 12 h | presence in plasma until ([18]; oral): > 12 h | bioavailability compared to curcumin ([18]; oral, ST03 10 mg/kg, curcumin 20 mg/kg): ~14 fold | detectable in plasma ([18]; route not given): up to 12 h | solubility (Solubility in 0.6 N HCl): completely soluble | cytotoxicity on PA-1 compared with A2780 (PA-1 cells): better cytotoxicity on PA-1 cells | cytotoxicity relative to curcumin (PA-1 cells): 100 fold | cytotoxicity relative to curcumin (A2780): 100 fold | potency relative to curcumin [19]: ~100 fold | selectivity of toxicity, cancer cells vs normal cells [19]: selectively induces toxicity in cancer cells compared to normal cells

O=C1/C(=C/c2ccccc2)CN(C(=O)C(=O)N2C/C(=C\c3ccccc3)C(=O)/C(=C/c3ccccc3)C2)C/C1=C\c1ccccc1 [1,2-bis[(3E,5E)−3,5-dibenzylidene-4-oxo-1-piperidyl]ethane-1,2-dione, reference compound]
cytotoxic potency compared with curcumin ([19]; multiple cancer cell lines in vitro): greater potency than the parent compound curcumin

CC(=O)N[C@@H](CS)C(=O)O [NAC, N-acetylcysteine, reference compound]
effect of NAC on ST03 induced ROS (PA1 cells [9]; 20 mM NAC with ST03): blocked ST03 induced increase in ROS | effect of NAC on ST03 induced ROS (A2780 cells [10]; 20 mM NAC with ST03): blocked ST03 induced increase in ROS | cell death with ST03 in presence of NAC (PA1 cells [20]): decrease in cell death | cell death with ST03 in presence of NAC (A2780 cells [21]): decrease in cell death

COc1cc(/C=C/C(=O)CC(=O)/C=C/c2ccc(O)c(OC)c2)ccc1O [curcumin, reference compound]
Cmax [18, 24]: 2.7 µM | Tmax [18, 24]: 3 h | Cmax [18, 25]: 13.7 µM | Tmax [18, 25]: 0.25 h | potency range [19]: ~10000 nM | dosage with antitumor activity in vivo (tumor): 800 mg/kg of body weight | effective dosage in xenograft models (xenograft models): 50 mg/kg b.wt
